Test results from ChEMBL document CHEMBL1641583, “Design, synthesis, and biological evaluation of N-acetyl-S-(p-chlorophenylcarbamoyl)cysteine and its analogs as a novel class of anticancer agents” (Bioorg Med Chem, 2011).
≈ marks a conversion by molar mass, not a printed value. Calls of active or inactive are those of the source. The calls are words filed in the database; no cut-off is given here.

Columns and labels:
SK-MEL-2 [1] = assay: Ratio of compound IC50 to dacarbazine IC50 for human SK-MEL-2 cells; format: functional
UACC-62 [2] = assay: Cytotoxicity against human UACC62 cells after 1 to 3 days by MTT assay; format: functional, cell-based
UACC-62 [3] = assay: Ratio of compound IC50 to dacarbazine IC50 for human UACC62 cells; format: functional
SK-MEL-2 [4] = assay: Cytotoxicity against human SK-MEL-2 cells after 1 to 3 days by MTT assay; format: functional, cell-based
OVCAR-3 [5] = assay: Cytotoxicity against human OVCAR3 cells after 6 days by MTT assay; format: functional, cell-based; settings: OVCAR-3, 144 h
SK-MEL-2 [6] = assay: Cytotoxicity against human SK-MEL-2 cells after 6 days by MTT assay; format: functional, cell-based; settings: SK-MEL-2, 144 h
UACC-62 [7] = assay: Cytotoxicity against human UACC62 cells after 6 days by MTT assay; format: functional, cell-based; settings: UACC-62, 144 h
[8] = Cytotoxicity against human GC3/C1 cells after 6 days by MTT assay; format: functional, cell-based; settings: GC3/C1, 144 h
OVCAR-3 [9] = assay: Cytotoxicity against human OVCAR3 cells after 1 to 3 days by MTT assay; format: functional, cell-based
[10] = Solubility of the compound in 0.1 M phosphate buffer at pH 7.4; format: physicochemical
How it was run: (§1)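 Solubility measured in ethyl acetate and in 0.1 M phosphate buffer pH 7.4; reported in mg/mL.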

[11] = Solubility of the compound in ethyl acetate; format: physicochemical; how it was run: as §1
UACC-62 [12] = assay: Induction of apoptosis in human UACC62 cells assessed as translocation of phosphatidylserine from inner layer to outer layer of cell membrane after 6 days using annexin V staining by flow cytometry; format: functional, cell-based
How it was run: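 UACC-62 plated and dosed in 96-well format as for cytotoxicity, 6 days; adherent plus floating cells trypsinized, PBS-washed, 1×10^6 cells/mL in annexin-binding buffer; ~1×10^5 cells stained with Alexa Fluor 488 annexin V and PI 15 min dark, room temperature; early plus late apoptotic fractions summed by flow cytometry; mean ± SD, three experiments.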

[13] = Cytotoxicity against african green monkey CV1 cells after 6 days by MTT assay; format: cell-based; settings: Chlorocebus aethiops, CV-1, 144 h
A-431 = assay: Cytotoxicity against human A431 cells after 6 days by MTT assay; format: functional, cell-based
[14] = Cell cycle arrest in human GC3/C1 cells assessed as DNA accumulation at 0.01 to 1 uM after 6 days using propidium iodide staining by flow cytometry; format: functional, cell-based
How it was run: (§2)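 Cells seeded in 75 cm² flasks (GC3/c1 0.3 million, UACC-62 0.14 million) in RPMI 1640/10% FBS, exposed 6 days; adherent cells only trypsinized, PBS-washed, 1 million fixed in 70% ethanol at 4 °C, RNase A 30 min 37 °C, propidium iodide 30 min dark at room temperature; DNA content by flow cytometry; mean ± SD, three independent experiments.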

PC-3 = assay: Cytotoxicity against human PC3 cells after 6 days by MTT assay; format: functional, cell-based
UO-31 = assay: Cytotoxicity against human UO31 cells after 6 days by MTT assay; format: functional, cell-based
UACC-62 [15] = assay: Cell cycle arrest in human UACC62 cells assessed as DNA accumulation at 0.01 to 1 uM after 6 days using propidium iodide staining by flow cytometry; format: functional, cell-based; how it was run: as §2
UACC-62 [16] = assay: Induction of apoptosis in human UACC62 cells assessed as translocation of phosphatidylserine from inner layer to outer layer of cell membrane at > 1 uM after 6 days using annexin V staining by flow cytometry; format: functional, cell-based
NCI-H226 = assay: Cytotoxicity against human NCI-H226 cells after 6 days by MTT assay; format: functional, cell-based

Compound	IC50 (OVCAR-3 [5]) [µM]	IC50 (UACC-62 [7]) [µM]	IC50 [8] [µM]	also measured
CC(=O)N[C@@H](CSC(=O)Nc1ccc(Br)cc1)C(=O)O	> 200	0.32	63.5	Ratio IC50 (SK-MEL-2 [1]): 1000; Activity (UACC-62 [2]): inactive; Ratio IC50 (UACC-62 [3]): 37; Activity (SK-MEL-2 [4]): inactive; IC50 (SK-MEL-2 [6]): 0.12 µM; Activity (OVCAR-3 [9]): inactive; solubility [10]: 24 mg/mL (≈ 66.4 mM); solubility [11]: 50 mg/mL (≈ 138 mM)
CC(=O)N[C@@H](CSC(=O)Nc1ccc(C(F)(F)F)cc1[N+](=O)[O-])C(=O)O	> 200	> 200	> 200	
COc1ccc(NC(=O)SC[C@H](NC(C)=O)C(=O)O)cc1	> 200	75.2	> 200	
CSc1ccccc1NC(=O)SC[C@H](NC(C)=O)C(=O)O	> 200	> 200	> 200	
COc1ccccc1CNC(=O)SC[C@H](NC(C)=O)C(=O)O	> 200	> 200	> 200	
CC(=O)N[C@@H](CSC(=O)Nc1ccc(Cl)cc1)C(=O)O	> 200	0.024	8.13	Ratio IC50 (SK-MEL-2 [1]): 16000; Activity (UACC-62 [12]): Dose-dependent effect; Activity (UACC-62 [2]): inactive; Ratio IC50 (UACC-62 [3]): 490; IC50 [13]: 522 µM; Activity (SK-MEL-2 [4]): inactive; Activity (A-431): inactive; IC50 (SK-MEL-2 [6]): 0.008 µM; Activity [14]: inactive; Activity (PC-3): inactive; Activity (UO-31): inactive; Activity (UACC-62 [15]): inactive; Activity (UACC-62 [16]): inactive; Activity (OVCAR-3 [9]): inactive; solubility [10]: 26 mg/mL (≈ 82.1 mM); solubility [11]: 721 mg/mL (≈ 2280 mM); Activity (NCI-H226): inactive
COc1ccccc1NC(=O)SC[C@H](NC(C)=O)C(=O)O	> 200	> 200	> 200	
CC(=O)N[C@@H](CSC(=O)NCc1ccc(Cl)cc1)C(=O)O	> 200	> 200	> 200	
CC(=O)N[C@@H](CSC(=O)Nc1cc(Cl)cc(Cl)c1)C(=O)O	> 200	> 200	> 200	
CC(=O)N[C@@H](CSC(=O)Nc1cccc2ccccc12)C(=O)O	> 200	> 200	> 200	
CC(=O)N[C@@H](CSC(=O)Nc1ccccc1Cl)C(=O)O	> 200	> 200	> 200	
CC(=O)N[C@@H](CSC(=O)Nc1ccccc1F)C(=O)O	> 200	> 200	> 200	
COc1ccc(OC)c(NC(=O)SC[C@H](NC(C)=O)C(=O)O)c1	> 200	> 200	> 200	
CC(=O)N[C@@H](CSC(=O)Nc1ccc([N+](=O)[O-])cc1Cl)C(=O)O	> 200	> 200	> 200	
CC(=O)N[C@@H](CSC(=O)Nc1cccc(Cl)c1)C(=O)O	> 200	> 200	> 200	
CC(=O)N[C@@H](CSC(=O)Nc1ccccc1)C(=O)O	153	125	178	
CC(=O)N[C@@H](CSC(=O)Nc1ccc(F)cc1)C(=O)O	> 200	0.036	114	Ratio IC50 (SK-MEL-2 [1]): 279; Activity (UACC-62 [2]): inactive; Ratio IC50 (UACC-62 [3]): 328; Activity (SK-MEL-2 [4]): inactive; IC50 (SK-MEL-2 [6]): 0.43 µM; Activity (OVCAR-3 [9]): inactive; solubility [10]: 26 mg/mL (≈ 86.6 mM); solubility [11]: 388 mg/mL (≈ 1290 mM)
CC(=O)N[C@@H](CSC(=O)Nc1ccc(I)cc1)C(=O)O	> 200	46.2	> 200	
CN(C)/N=N/c1[nH]cnc1C(N)=O [DACARBAZINE]	17.7	11.8	7.67	IC50 (SK-MEL-2 [6]): 120 µM
